Data from ChEMBL document CHEMBL4321879, “Novel Class of Colony-Stimulating Factor 1 Receptor Kinase Inhibitors Based on an o-Aminopyridyl Alkynyl Scaffold as Potential Treatment for Inflammatory Disorders” (J Med Chem, 2020).
pIC50: −log10 of the molar value. The source made the active and inactive calls. The rule behind the calls is not given here.

Key:
[1] = target: Insulin-like growth factor 1 receptor (Homo sapiens) (UniProt P08069); experiment: Inhibition of recombinant human N-terminal His6-tagged IGF1R (959 to end residues) expressed in baculovirus infected Sf21 insect cells at 1000 nM using poly (Glu, Tyr)4:1 as substrate measured after 1 hr by ELISA relative to control
Outline: (§1)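 ELISA kinase assay: recombinant kinase added to wells precoated with poly(Glu,Tyr)4:1 and incubated with compound in reaction buffer containing 5 μM ATP, 37 °C for 1 h; wells then washed before antibody detection.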

[2] = target: Platelet-derived growth factor receptor beta (Homo sapiens) (UniProt P09619); experiment: Inhibition of recombinant human N-terminal His6-tagged PDGFRbeta (557 to end residues) expressed in baculovirus infected Sf21 insect cells at 100 nM using poly (Glu, Tyr)4:1 as substrate measured after 1 hr by ELISA relative to control; outline: as §1
[3] = target: T1, Fibroblast growth factor receptor 4 (Homo sapiens, UniProt P22455); experiment: Inhibition of recombinant human N-terminal His6-tagged FGFR4 (442 to 755 residues) expressed in baculovirus infected Sf21 insect cells at 100 nM using poly (Glu, Tyr)4:1 as substrate measured after 1 hr by ELISA relative to control
Outline: (§2)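 Recombinant kinase was incubated with compound in reaction buffer containing 5 μM ATP, in wells precoated with poly(Glu,Tyr) 4:1, for 1 h at 37 °C. Phosphorylation was detected by ELISA.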

[4] = target: Proto-oncogene tyrosine-protein kinase Src (Homo sapiens) (UniProt P12931); experiment: Inhibition of recombinant human full-length N-terminal His6-tagged Src expressed in Sf21 insect cells at 10 nM using poly (Glu, Tyr)4:1 as substrate measured after 1 hr by ELISA relative to control; outline: as §1
[5] = target: Insulin receptor (Homo sapiens) (UniProt P06213); experiment: Inhibition of recombinant human N-terminal His6-tagged IR (1005 to 1310 residues) expressed in baculovirus infected Sf21 insect cells at 1000 nM using poly (Glu, Tyr)4:1 as substrate measured after 1 hr by ELISA relative to control; outline: as §1
[6] = Elimination half life in Sprague-Dawley rat at 2 mg/kg, iv administered […] by LC-MS/MS analysis; format: ADME, organism-based; conditions: in vivo, read-out: beta t1/2 (converted)
Outline: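 Male SD rats (200 ± 20 g) were fasted 12 h with free access to water, n = 3 per group. One group received 2 mg/kg iv in DMSO/EtOH/PEG300/saline (5/5/40/50). The other received 5 mg/kg by oral gavage in DMSO/HPMC (5/95). Femoral-vein plasma was taken at 15–1440 min, methanol-precipitated with internal standard, and measured by LC–MS/MS. Noncompartmental analysis; AUC by trapezoidal method.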

[7] = target: T1, Fibroblast growth factor receptor 4; experiment: Inhibition of recombinant human N-terminal His6-tagged FGFR4 (442 to 755 residues) expressed in baculovirus infected Sf21 insect cells at 1000 nM using poly (Glu, Tyr)4:1 as substrate measured after 1 hr by ELISA relative to control; outline: as §1
[8] = target: Platelet-derived growth factor receptor alpha (Homo sapiens) (UniProt P16234); experiment: Inhibition of recombinant human N-terminal His6-tagged PDGFRalpha (550 to end residues) expressed in baculovirus infected Sf21 insect cells at 1000 nM using poly (Glu, Tyr)4:1 as substrate measured after 1 hr by ELISA relative to control; outline: as §1
Mus musculus = experiment: Antiinflammatory activity in BALB/c mouse assessed as reduction in LPS-induced IL6 production at 20 to 40 mg/kg, po pretreated for 4 hrs followed by LPS-stimulation and measured after 3 hrs by ELISA; format: functional, organism-based
Outline: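 Female BALB/c mice, 8 weeks old, n = 6 per group, dosed orally at 20 or 40 mg/kg in 0.5% CMC-Na/0.25% Tween-80 4 h before ip LPS 5 mg/kg. Orbital-sinus blood was taken at 1.5 h (TNF-α) and 3 h (IL-6). Serum cytokines measured by ELISA. Mean ± SEM, one-way ANOVA with Dunnett's test.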

[9] = target: T2, Fibroblast growth factor receptor 3 (Homo sapiens, UniProt P22607); experiment: Inhibition of recombinant human N-terminal His6-tagged FGFR3 (447 to 761 residues) expressed in baculovirus infected Sf21 insect cells using poly (Glu, Tyr)4:1 as substrate measured after 1 hr by ELISA; outline: as §2
Target sequence in this assay (P22607 whole entry, the tested form may be a part): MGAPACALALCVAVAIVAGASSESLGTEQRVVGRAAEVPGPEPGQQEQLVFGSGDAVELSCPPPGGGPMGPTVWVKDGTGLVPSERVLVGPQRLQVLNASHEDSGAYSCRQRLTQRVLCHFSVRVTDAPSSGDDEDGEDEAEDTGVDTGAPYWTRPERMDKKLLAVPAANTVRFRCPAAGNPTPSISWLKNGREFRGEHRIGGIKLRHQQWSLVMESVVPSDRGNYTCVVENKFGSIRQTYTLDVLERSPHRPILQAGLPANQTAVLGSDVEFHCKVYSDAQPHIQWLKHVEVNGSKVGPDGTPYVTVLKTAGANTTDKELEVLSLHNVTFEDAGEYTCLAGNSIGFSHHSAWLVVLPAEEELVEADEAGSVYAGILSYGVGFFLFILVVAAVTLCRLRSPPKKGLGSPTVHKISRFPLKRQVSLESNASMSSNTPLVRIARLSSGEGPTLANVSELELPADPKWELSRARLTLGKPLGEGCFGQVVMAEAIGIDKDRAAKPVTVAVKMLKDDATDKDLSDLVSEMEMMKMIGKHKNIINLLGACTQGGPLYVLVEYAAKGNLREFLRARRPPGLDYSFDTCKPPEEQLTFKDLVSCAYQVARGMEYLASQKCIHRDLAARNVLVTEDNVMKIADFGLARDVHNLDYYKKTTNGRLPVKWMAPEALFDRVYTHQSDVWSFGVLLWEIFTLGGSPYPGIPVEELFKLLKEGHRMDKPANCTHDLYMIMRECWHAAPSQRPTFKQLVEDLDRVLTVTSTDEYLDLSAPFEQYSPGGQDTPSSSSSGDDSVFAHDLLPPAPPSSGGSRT

[10] = target: Voltage-gated inwardly rectifying potassium channel KCNH2 (Homo sapiens, UniProt Q12809); experiment: Inhibition of human ERG by Qpatch automatic patch-clamp assays
[11] = target: Epidermal growth factor receptor (Homo sapiens) (UniProt P00533); experiment: Inhibition of recombinant human N-terminal GST-tagged EGFR (696 to end residues) expressed in baculovirus infected Sf21 insect cells at 100 nM using poly (Glu, Tyr)4:1 as substrate measured after 1 hr by ELISA relative to control; outline: as §2
[12] = target: T2, Fibroblast growth factor receptor 3; experiment: Inhibition of recombinant human N-terminal His6-tagged FGFR3 (447 to 761 residues) expressed in baculovirus infected Sf21 insect cells at 100 nM using poly (Glu, Tyr)4:1 as substrate measured after 1 hr by ELISA relative to control; outline: as §2
c-KIT = c-KIT (Homo sapiens, UniProt P10721); experiment: Inhibition of recombinant human N-terminal GST-tagged c-KIT (544 to end residues) expressed in baculovirus infected Sf21 insect cells at 1000 nM using poly (Glu, Tyr)4:1 as substrate measured after 1 hr by ELISA relative to control; conditions: probe poly (Glu, Tyr)4:1; outline: as §2
[13] = target: Vascular endothelial growth factor receptor 2 (Homo sapiens) (UniProt P35968); experiment: Inhibition of recombinant human VEGFR2 (D1-7) expressed in Spodoptera frugiperda insect cells at 10 nM using poly (Glu, Tyr)4:1 as substrate measured after 1 hr by ELISA relative to control; outline: as §1
[14] = target: Macrophage colony-stimulating factor 1 receptor (Mus musculus) (UniProt P09581); experiment: Inhibition of CSF1R in CSF1-stimulated mouse RAW264.7 cells assessed as reduction in AKT phosphorylation preincubated for 6 hrs followed by CSF1 stimulation and measured after 20 mins by Western blot analysis; format: cell-based
Outline: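 RAW264.7 cells were plated in six-well plates overnight, treated with compound for 6 h, then stimulated with CSF-1 100 ng/mL for 20 min. Lysates were normalized by BCA, run on 10% SDS-PAGE, and blotted with antibodies to phospho-CSF1R (Tyr723), CSF1R, phospho-Akt (Ser473), Akt and actin.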

[15] = target: Activated CDC42 kinase 1 (Homo sapiens) (UniProt Q07912); experiment: Inhibition of recombinant human N-terminal GST-tagged ACK1 (1 to 389 residues) expressed in baculovirus infected Sf21 insect cells at 1000 nM using poly (Glu, Tyr)4:1 as substrate measured after 1 hr by ELISA relative to control; outline: as §2
[16] = target: Insulin-like growth factor 1 receptor (Homo sapiens) (UniProt P08069); experiment: Inhibition of recombinant human N-terminal His6-tagged IGF1R (959 to end residues) expressed in baculovirus infected Sf21 insect cells at 100 nM using poly (Glu, Tyr)4:1 as substrate measured after 1 hr by ELISA relative to control; outline: as §1

T1 sequence (P22455 22-802 limits assumed): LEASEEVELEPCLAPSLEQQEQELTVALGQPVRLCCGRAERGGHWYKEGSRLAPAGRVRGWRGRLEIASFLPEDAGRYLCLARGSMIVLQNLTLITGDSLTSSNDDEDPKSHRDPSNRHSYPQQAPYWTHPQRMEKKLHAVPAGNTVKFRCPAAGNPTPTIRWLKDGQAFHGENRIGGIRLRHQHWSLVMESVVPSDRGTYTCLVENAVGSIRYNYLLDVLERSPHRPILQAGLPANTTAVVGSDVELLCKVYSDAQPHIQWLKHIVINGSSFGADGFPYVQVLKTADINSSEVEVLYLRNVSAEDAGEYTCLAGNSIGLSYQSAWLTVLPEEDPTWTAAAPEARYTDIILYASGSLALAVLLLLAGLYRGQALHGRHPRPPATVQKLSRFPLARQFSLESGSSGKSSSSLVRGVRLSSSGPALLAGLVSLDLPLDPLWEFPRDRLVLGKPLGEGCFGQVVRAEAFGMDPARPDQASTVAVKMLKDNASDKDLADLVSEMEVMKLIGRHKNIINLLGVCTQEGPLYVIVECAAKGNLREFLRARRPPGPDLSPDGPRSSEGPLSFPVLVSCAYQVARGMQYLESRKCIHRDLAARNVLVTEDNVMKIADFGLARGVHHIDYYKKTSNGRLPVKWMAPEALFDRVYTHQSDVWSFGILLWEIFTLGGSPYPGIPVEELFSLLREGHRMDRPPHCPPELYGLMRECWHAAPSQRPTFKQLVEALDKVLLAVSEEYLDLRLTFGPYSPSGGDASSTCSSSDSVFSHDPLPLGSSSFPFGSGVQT
Sequence of Insulin-like growth factor 1 receptor (Homo sapiens) (P08069 31-736 limits assumed): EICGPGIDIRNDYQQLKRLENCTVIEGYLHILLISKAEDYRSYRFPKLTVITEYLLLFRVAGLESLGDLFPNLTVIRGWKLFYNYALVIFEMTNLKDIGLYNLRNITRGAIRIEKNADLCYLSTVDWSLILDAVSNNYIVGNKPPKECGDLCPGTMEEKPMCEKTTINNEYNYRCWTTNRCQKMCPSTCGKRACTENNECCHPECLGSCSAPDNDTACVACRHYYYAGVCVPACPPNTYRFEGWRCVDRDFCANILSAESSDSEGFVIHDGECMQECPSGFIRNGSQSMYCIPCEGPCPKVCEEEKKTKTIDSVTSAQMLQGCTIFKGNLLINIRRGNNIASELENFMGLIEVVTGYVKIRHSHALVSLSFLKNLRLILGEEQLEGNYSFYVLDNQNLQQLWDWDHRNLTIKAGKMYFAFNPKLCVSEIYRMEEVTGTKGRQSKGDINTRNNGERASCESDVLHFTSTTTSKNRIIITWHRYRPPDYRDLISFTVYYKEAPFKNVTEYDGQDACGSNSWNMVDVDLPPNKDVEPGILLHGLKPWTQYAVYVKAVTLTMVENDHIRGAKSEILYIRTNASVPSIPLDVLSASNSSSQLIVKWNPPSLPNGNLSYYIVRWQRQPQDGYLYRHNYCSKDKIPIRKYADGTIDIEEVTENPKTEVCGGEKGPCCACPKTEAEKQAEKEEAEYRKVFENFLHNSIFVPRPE
Sequence of Insulin-like growth factor 1 receptor (Homo sapiens) (P08069 741-1367 limits assumed): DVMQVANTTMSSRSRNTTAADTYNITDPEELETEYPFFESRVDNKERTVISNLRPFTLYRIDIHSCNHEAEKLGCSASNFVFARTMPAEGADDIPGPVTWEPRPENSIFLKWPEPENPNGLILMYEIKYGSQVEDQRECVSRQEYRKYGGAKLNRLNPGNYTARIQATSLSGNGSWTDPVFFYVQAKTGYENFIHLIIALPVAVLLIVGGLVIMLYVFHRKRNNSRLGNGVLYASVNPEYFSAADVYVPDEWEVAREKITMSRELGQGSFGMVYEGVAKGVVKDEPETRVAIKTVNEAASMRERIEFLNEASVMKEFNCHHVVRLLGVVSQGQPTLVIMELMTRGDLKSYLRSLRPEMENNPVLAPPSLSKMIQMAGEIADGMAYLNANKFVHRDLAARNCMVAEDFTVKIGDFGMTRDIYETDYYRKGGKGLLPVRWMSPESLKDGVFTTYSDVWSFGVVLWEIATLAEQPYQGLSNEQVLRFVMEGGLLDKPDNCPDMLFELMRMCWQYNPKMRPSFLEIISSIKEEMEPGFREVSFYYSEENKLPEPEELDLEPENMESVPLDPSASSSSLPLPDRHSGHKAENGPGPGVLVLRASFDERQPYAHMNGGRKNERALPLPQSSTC
Sequence of c-KIT (P10721 whole entry): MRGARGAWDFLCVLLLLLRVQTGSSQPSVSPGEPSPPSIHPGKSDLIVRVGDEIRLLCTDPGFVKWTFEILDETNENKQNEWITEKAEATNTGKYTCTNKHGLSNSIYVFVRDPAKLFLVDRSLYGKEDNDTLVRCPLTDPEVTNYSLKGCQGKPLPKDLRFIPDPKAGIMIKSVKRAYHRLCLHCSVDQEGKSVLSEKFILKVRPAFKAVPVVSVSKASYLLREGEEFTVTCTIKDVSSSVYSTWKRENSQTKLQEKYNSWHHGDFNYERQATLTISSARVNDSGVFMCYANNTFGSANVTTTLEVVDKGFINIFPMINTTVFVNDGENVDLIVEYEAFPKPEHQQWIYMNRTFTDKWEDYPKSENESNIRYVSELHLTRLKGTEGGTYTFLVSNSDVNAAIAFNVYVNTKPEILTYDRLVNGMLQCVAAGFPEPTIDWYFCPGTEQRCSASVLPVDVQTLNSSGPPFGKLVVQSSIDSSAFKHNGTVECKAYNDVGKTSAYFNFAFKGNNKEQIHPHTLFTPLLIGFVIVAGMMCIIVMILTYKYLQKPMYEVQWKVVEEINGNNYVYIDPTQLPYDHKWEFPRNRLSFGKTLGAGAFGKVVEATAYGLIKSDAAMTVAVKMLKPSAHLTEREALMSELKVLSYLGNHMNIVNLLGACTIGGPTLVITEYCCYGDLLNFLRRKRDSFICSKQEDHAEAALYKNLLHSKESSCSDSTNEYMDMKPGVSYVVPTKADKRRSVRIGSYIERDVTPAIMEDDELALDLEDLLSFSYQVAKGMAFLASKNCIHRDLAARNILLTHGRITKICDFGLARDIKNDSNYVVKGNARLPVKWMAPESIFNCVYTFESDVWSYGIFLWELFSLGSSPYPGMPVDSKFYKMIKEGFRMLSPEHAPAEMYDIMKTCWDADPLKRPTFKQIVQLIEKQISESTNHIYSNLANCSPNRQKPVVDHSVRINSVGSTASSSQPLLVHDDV
Sequence of Voltage-gated inwardly rectifying potassium channel KCNH2 (Q12809 whole entry): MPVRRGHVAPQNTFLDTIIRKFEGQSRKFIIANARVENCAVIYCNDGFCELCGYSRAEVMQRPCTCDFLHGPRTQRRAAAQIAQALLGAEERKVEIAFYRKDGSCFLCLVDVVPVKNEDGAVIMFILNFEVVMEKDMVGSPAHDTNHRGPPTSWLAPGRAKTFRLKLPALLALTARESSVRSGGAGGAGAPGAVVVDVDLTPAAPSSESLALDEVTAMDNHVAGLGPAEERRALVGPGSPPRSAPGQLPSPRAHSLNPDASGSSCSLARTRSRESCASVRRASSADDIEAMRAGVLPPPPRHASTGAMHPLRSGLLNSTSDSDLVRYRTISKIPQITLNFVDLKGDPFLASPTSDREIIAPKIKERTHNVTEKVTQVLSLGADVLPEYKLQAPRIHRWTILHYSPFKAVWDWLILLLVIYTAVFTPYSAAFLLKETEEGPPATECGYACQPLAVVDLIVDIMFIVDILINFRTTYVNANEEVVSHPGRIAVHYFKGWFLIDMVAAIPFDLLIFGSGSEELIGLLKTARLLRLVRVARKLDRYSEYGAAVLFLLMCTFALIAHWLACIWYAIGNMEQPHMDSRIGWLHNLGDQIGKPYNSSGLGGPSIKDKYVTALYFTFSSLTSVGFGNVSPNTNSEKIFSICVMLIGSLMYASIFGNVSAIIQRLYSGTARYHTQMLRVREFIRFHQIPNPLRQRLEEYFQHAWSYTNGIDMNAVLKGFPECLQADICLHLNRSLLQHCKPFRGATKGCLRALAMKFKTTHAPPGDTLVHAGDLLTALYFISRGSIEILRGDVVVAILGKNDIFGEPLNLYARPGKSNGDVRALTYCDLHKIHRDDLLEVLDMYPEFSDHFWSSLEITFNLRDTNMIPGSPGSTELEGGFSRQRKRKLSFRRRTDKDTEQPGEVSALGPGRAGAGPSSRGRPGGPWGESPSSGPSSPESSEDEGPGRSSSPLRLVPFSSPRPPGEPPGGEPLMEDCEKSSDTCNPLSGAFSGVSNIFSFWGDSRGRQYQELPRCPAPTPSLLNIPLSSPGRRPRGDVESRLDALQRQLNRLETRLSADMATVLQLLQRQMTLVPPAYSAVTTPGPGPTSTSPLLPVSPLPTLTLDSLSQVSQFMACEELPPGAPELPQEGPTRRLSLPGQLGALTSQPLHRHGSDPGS

inhibition [1]: 0%
inhibition [2]: 70.5%
inhibition [3]: 0%
inhibition [4]: 1.5%
inhibition [5]: 0%
half-life [6]: 3.33 h
inhibition [7]: 7.4%
inhibition [8]: 92.6%
pIC50 [9]: < 6.00
inhibition [11]: 7.4%
inhibition [12]: 0%
inhibition at 1 h, 1 µM (c-KIT): 98.2%
inhibition [13]: 23.2%
inhibition [14]: Dose-dependent effect
inhibition [15]: 30.9%
inhibition [16]: 0%
Structure (SMILES): Cc1ccc(C(=O)Nc2ccc(Cl)cc2)cc1C#Cc1cc(-c2cnn(C)c2)cnc1N
Activity (Mus musculus): Active
pIC50 [10]: < 4.40
